ChEMBL document CHEMBL1124280, “Synthesis and biological evaluation of isomeric dinucleoside monophosphates and monomethylphosphonates of 9-beta-D-arabinofuranosyladenine and related analogues” (1988)
Converted amounts (≈) assume the structure as drawn.

How the values were obtained:
Assay type in all cases: functional
FM3A = assay: Inhibitory effect on proliferation of Murine mammary Carcinoma (FM3A); conditions: Mus musculus, read-out: ID50 (the source's name)
HeLa [1] = assay: Minimum cytotoxic concentration against vaccinia virus in aneuploid (Hela) human cells
Procedure, shortened: (§1)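 Uninfected confluent monolayers (rabbit kidney, HeLa, Vero or E6SM) were incubated with compound for the same time as the antiviral assay. The value is the lowest concentration (µg/mL) that causes a microscopically detectable change in normal cell morphology.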

HeLa [2] = assay: Minimum inhibitory concentration against vaccinia virus in aneuploid (Hela) human cells
Homo sapiens [3] = organism: Homo sapiens; assay: Minimum cytotoxic concentration in diploid (E6SM) human cell culture; procedure, shortened: as §1
Homo sapiens [4] = organism: Homo sapiens; assay: Minimum inhibitory concentration against vaccinia virus in diploid (E6SM) human cell culture
Homo sapiens [5] = organism: Homo sapiens; assay: Inhibitory effect on proliferation of Human B-Lymphoblast (Raji); conditions: read-out: ID50 (the source's name)
L1210 = assay: Inhibitory effect on Proliferation of Murine Leukemia (L1210); conditions: Mus musculus, read-out: ID50 (the source's name)
Oryctolagus cuniculus [6] = organism: Oryctolagus cuniculus; assay: Minimum cytotoxic concentration against herpes simplex virus in primary rabbit kidney cell cultures; procedure, shortened: as §1
Oryctolagus cuniculus [7] = organism: Oryctolagus cuniculus; assay: Antiviral activity in primary rabbit kidney cell cultures against Herpes Simplex virus type 1 (Fstrain)
Oryctolagus cuniculus [8] = organism: Oryctolagus cuniculus; assay: Antiviral activity in primary rabbit kidney cell cultures against Herpes Simplex virus type 1 (KOS strain)
Oryctolagus cuniculus [9] = organism: Oryctolagus cuniculus; assay: Antiviral activity in primary rabbit kidney cell cultures against Herpes Simplex virus type 1 (McIntyre strain)
Oryctolagus cuniculus [10] = organism: Oryctolagus cuniculus; assay: Antiviral activity in primary rabbit kidney cell cultures against Herpes Simplex virus type 1 (TK-strain B2006)
Oryctolagus cuniculus [11] = organism: Oryctolagus cuniculus; assay: Antiviral activity in primary rabbit kidney cell cultures against Herpes Simplex virus type 1 (TK-strain VMW I837)
Oryctolagus cuniculus [12] = organism: Oryctolagus cuniculus; assay: Antiviral activity in primary rabbit kidney cell cultures against Herpes simplex virus type 2 Strain 196
Oryctolagus cuniculus [13] = organism: Oryctolagus cuniculus; assay: Antiviral activity in primary rabbit kidney cell cultures against Herpes simplex virus type 2 Strain G
Oryctolagus cuniculus [14] = organism: Oryctolagus cuniculus; assay: Antiviral activity in primary rabbit kidney cell cultures against Herpes simplex virus type 2 Strain Lyons
Oryctolagus cuniculus [15] = organism: Oryctolagus cuniculus; assay: Antiviral activity in primary rabbit kidney cell cultures against vesicular stomatitis virus
[16] = Inhibitory effect on proliferation of Human T-Lymphoblast (Molt/4F) cells; conditions: read-out: ID50 (the source's name)
Vero [17] = assay: Minimum inhibitory concentration against vaccinia virus in vero cells of African green monkey kidney; conditions: Chlorocebus sabaeus
Vero [18] = assay: Minimum cytotoxic concentration in vero cells of African green monkey kidney; conditions: Chlorocebus sabaeus; procedure, shortened: as §1
Oryctolagus cuniculus [19] = organism: Oryctolagus cuniculus; assay: Antiviral activity in primary rabbit kidney cell cultures against vaccinia virus

Row | SMILES | IC50 (FM3A) | MCC (HeLa [1]) | MIC (HeLa [2]) | MCC (Homo sapiens [3]) | MIC (Homo sapiens [4]) | IC50 (Homo sapiens [5]) | IC50 (L1210) | MCC (Oryctolagus cuniculus [6]) | MIC (Oryctolagus cuniculus [7]) | MIC (Oryctolagus cuniculus [8]) | MIC (Oryctolagus cuniculus [9]) | MIC (Oryctolagus cuniculus [10]) | MIC (Oryctolagus cuniculus [11]) | MIC (Oryctolagus cuniculus [12]) | MIC (Oryctolagus cuniculus [13]) | MIC (Oryctolagus cuniculus [14]) | MIC (Oryctolagus cuniculus [15]) | IC50 [16] | MIC (Vero [17]) | MCC (Vero [18]) | further results
1 | Nc1ncnc2c1ncn2[C@@H]1O[C@H](COP(=O)([O-])OC[C@H]2O[C@H](n3cnc4c(N)ncnc43)[C@@H](O)[C@@H]2O)[C@@H](O)[C@@H]1O.[Na+] | 86.6 µg/mL | > 400 µg/mL | 200 µg/mL | ≥ 400 µg/mL | 20 µg/mL | > 100 µg/mL | > 100 µg/mL | > 400 µg/mL | 70 µg/mL | 70 µg/mL | 70 µg/mL | 300 µg/mL | 150 µg/mL | 100 µg/mL | 70 µg/mL | 20 µg/mL | > 400 µg/mL | 43 µg/mL | 70 µg/mL | > 400 µg/mL | MIC (Oryctolagus cuniculus [19]): 7 µg/mL
2 | Nc1ncnc2c1ncn2[C@@H]1O[C@H](CO)[C@@H](OP(=O)([O-])O[C@H]2[C@H](O)[C@H](n3cnc4c(N)ncnc43)O[C@@H]2CO)[C@@H]1O.[Na+] | > 100 µg/mL | ≥ 400 µg/mL | > 400 µg/mL | > 400 µg/mL | > 400 µg/mL | > 100 µg/mL | > 100 µg/mL | > 400 µg/mL | > 400 µg/mL | > 400 µg/mL | > 400 µg/mL | > 400 µg/mL | > 400 µg/mL | > 400 µg/mL | > 400 µg/mL | > 400 µg/mL | > 400 µg/mL | > 100 µg/mL | > 400 µg/mL | ≥ 400 µg/mL | MIC (Oryctolagus cuniculus [19]): 300 µg/mL
3 | Nc1ncnc2c1ncn2C1O[C@H](CO)[C@@H](OP(=O)([O-])OC[C@H]2OC(n3cnc4c(N)ncnc43)[C@H](O)[C@H]2O)[C@@H]1O.[Na+] (stereo partly specified) | 20.4 µg/mL | 100 µg/mL | 20 µg/mL | ≥ 400 µg/mL | 10 µg/mL | 32.3 µg/mL | 10 µg/mL | 100 µg/mL | 10 µg/mL | 20 µg/mL | 7 µg/mL | 20 µg/mL | 20 µg/mL | 20 µg/mL | 7 µg/mL | 2 µg/mL | > 40 µg/mL | 23.3 µg/mL | 20 µg/mL | > 40 µg/mL | MIC (Oryctolagus cuniculus [19]): 2 µg/mL
4 | Nc1ncnc2c1ncn2C1O[C@H](CO)C(OP(=O)([O-])OC[C@H]2OC(n3cnc4c(N)ncnc43)[C@@H](O)[C@@H]2O)[C@@H]1O.[Na+] (stereo partly specified) | 22.4 µg/mL | ≥ 200 µg/mL | 20 µg/mL | > 400 µg/mL | 2 µg/mL | 30 µg/mL | 22.2 µg/mL | > 200 µg/mL | 10 µg/mL | 20 µg/mL | 10 µg/mL | 20 µg/mL | 20 µg/mL | 7 µg/mL | 7 µg/mL | 2 µg/mL | > 100 µg/mL | 13.6 µg/mL | 20 µg/mL | > 400 µg/mL | MIC (Oryctolagus cuniculus [19]): 0.2 µg/mL
5 | Nc1ncnc2c1ncn2[C@@H]1O[C@H](COP(=O)(O)O)[C@@H](O)[C@@H]1O [VIDARABINE PHOSPHATE] | 23.9 µg/mL | ≥ 400 µg/mL | 20 µg/mL | ≥ 400 µg/mL | 7 µg/mL | 32.6 µg/mL | 24.2 µg/mL | > 100 µg/mL | 7 µg/mL | 20 µg/mL | 10 µg/mL | 20 µg/mL | 20 µg/mL | 20 µg/mL | 7 µg/mL | 2 µg/mL | > 400 µg/mL | 18.5 µg/mL | 20 µg/mL | ≥ 200 µg/mL | MIC (Oryctolagus cuniculus [19]): 0.2 µg/mL
6 | Nc1ncnc2c1ncn2[C@@H]1O[C@H](CO)[C@@H](O)[C@@H]1O [VIDARABINE] | 21.1 µg/mL (≈ 79 µM) | > 200 µg/mL | 20 µg/mL (≈ 74.8 µM) | > 400 µg/mL | 7 µg/mL (≈ 26.2 µM) | 25.9 µg/mL (≈ 96.9 µM) | 21 µg/mL (≈ 78.6 µM) | > 100 µg/mL | 7 µg/mL (≈ 26.2 µM) | 20 µg/mL (≈ 74.8 µM) | 10 µg/mL (≈ 37.4 µM) | 20 µg/mL (≈ 74.8 µM) | 20 µg/mL (≈ 74.8 µM) | 20 µg/mL (≈ 74.8 µM) | 7 µg/mL (≈ 26.2 µM) | 7 µg/mL (≈ 26.2 µM) | 20 µg/mL (≈ 74.8 µM) | 16.7 µg/mL (≈ 62.5 µM) | 70 µg/mL (≈ 262 µM) | ≥ 400 µg/mL | MIC (Oryctolagus cuniculus [19]): 2 µg/mL (≈ 7.48 µM)
